# Measurements pooled from the literature.
# Compare with care: the assays were run in different laboratories.
# Cell line: K562
# Effect on: cell growth or viability
Structure (SMILES),assay,setting,IC50
C[C@@H](O)C(=O)CCCCCCC(=O)Nc1ccccc1,thymidine uptake,,62500 nM
Cc1c(O)c(=O)ccn1CCO,MTT,72 h,≥ 100000 nM
COC(=O)Nc1nc2ccc(Oc3ccc(NC(=O)Nc4cc(C(F)(F)F)ccc4F)cc3)cc2s1,XTT,72 h,81 nM
CC(=O)OCCC1=CC2C=CC=CC1C2C1CCCCC1=O (centres unmarked),flow cytometry,,39 nM
COc1cc(Nc2nccc(-c3cnn4nc(OC)ccc34)n2)cc(C(F)(F)F)c1,ATP luminescence,,260 nM
CCCCc1ccc2[nH]c(NC(=O)OC)nc2c1,CCK-8,72 h,61.2 nM
N[C@@H](CC(=O)N1CCN(C(c2ccc(F)cc2)c2ccc(F)cc2)CC1)C(=O)N1Cc2ccccc2C1,ATP luminescence,48 h,40800 nM
O=C1CCCCC1C1C2C=CC=CC1/C(=C/Cc1ccccc1)C2 (centres unmarked),flow cytometry,,38 nM
CN1c2ccccc2C(=O)N2[C@H](C(=O)Nc3ccc(C(=O)Nc4ccccc4N)cc3)Cc3c([nH]c4ccccc34)[C@@H]12,,,1900 nM
Cc1cc(NCCCCCCCNc2cc(C)nc3cc(N)ccc23)c2ccc(N)cc2n1,XTT,96 h,13000 nM
N#CCCCC1=CC2C=CC=CC1C2C1CCCCC1=O (centres unmarked),flow cytometry,,31 nM
COc1cc(C=NNc2ncnc3c2cnn3-c2ccccc2)ccc1O,XTT,72 h,3240 nM
O=C1NC(=NCc2cccs2)S/C1=C\c1ccc2ncccc2c1,,,> 10000 nM
N#CCCC1=CC2C=CC=CC1C2C1CCCCC1=O (centres unmarked),flow cytometry,,57 nM
CCCCN(Cc1ccc(C(=O)NO)cc1)C(=O)Nc1ccccc1,ATP luminescence,72 h,2260 nM
CCCCC1=CC2C=CC=CC1C2C1CCCCC1=O (centres unmarked),flow cytometry,,29 nM
CC[C@@H](C)[C@H](N)C(=O)N1Cc2ccccc2C1,ATP luminescence,,> 60000 nM
